Legend:
[1] = tested on: Human immunodeficiency virus 1; assay: Antiviral activity against HIV 1 in HeLa-CD4/CCR5 cells assessed as inhibition of viral infectivity after 48 hrs by MAGI assay; format: functional, organism-based; conditions: Human immunodeficiency virus 1, MAGI-CCR5, 48 h
Summary of the method: (§1)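 HeLa-CD4/CCR5-LTR/β-gal target cells at 10⁴ cells/well, plated the day before infection; inoculated with virus at 60 MAGI U/well and cultured with graded compound concentrations in fresh medium. After 48 h, X-Gal-stained blue cells were counted per well. EC50 (50% block of infection) was interpolated from the two concentrations bracketing 50% inhibition; three independent experiments.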

HeLa = assay: Cytotoxicity against human HeLa cells expressing CD4/CCR5 at 10 uM; format: cell-based
[2] = Cytotoxicity against human HeLa cells expressing CD4/CCR5; format: cell-based
[3] = tested on: Human immunodeficiency virus 2; assay: Antiviral activity against HIV 2 ROD in HeLa-CD4/CCR5 cells assessed as inhibition of viral infectivity after 48 hrs by MAGI assay; format: functional, organism-based; conditions: Human immunodeficiency virus 2, ISOLATE ROD, MAGI-CCR5, 48 h; summary of the method: as §1
[4] = tested on: Human immunodeficiency virus 2; assay: Antiviral activity against HIV 2 EHO in HeLa-CD4/CCR5 cells assessed as inhibition of viral infectivity after 48 hrs by MAGI assay; format: functional, organism-based; conditions: Human immunodeficiency virus 2, EHO, MAGI-CCR5, 48 h; summary of the method: as §1
[5] = Therapeutic index, ratio of CC50 for HeLa-CD4/CCR5 cells to EC50 for HIV 1 in HeLa-CD4/CCR5 cells assessed as inhibition of viral infectivity; format: cell-based; conditions: human, read-out: Ratio CC50/EC50
[6] = tested on: Human immunodeficiency virus 1; assay: Antiviral activity against HIV 1 BaL in HeLa-CD4/CCR5 cells assessed as inhibition of viral infectivity after 48 hrs by MAGI assay; format: functional, organism-based; conditions: Human immunodeficiency virus 1, BaL, MAGI-CCR5, 48 h; summary of the method: as §1
[7] = tested on: Human immunodeficiency virus 1; assay: Antiviral activity against HIV 1 NL4-3 in HeLa-CD4/CCR5 cells assessed as inhibition of viral infectivity after 48 hrs by MAGI assay; format: functional, organism-based; conditions: Human immunodeficiency virus 1, NL4-3, MAGI-CCR5, 48 h; summary of the method: as §1
[8] = tested on: Human immunodeficiency virus 1; assay: Ratio of PD 404182 EC50 to compound EC50 for HIV 1 BaL in HeLa-CD4/CCR5 cells assessed as inhibition of viral infectivity after 48 hrs by MAGI assay; format: functional
[9] = tested on: Human immunodeficiency virus 2; assay: Ratio of PD 404182 EC50 to compound EC50 for HIV 2 ROD in HeLa-CD4/CCR5 cells assessed as inhibition of viral infectivity after 48 hrs by MAGI assay; format: functional, ISOLATE ROD
[10] = tested on: Human immunodeficiency virus 1; assay: Ratio of PD 404182 EC50 to compound EC50 for HIV 1 NL4-3 in HeLa-CD4/CCR5 cells assessed as inhibition of viral infectivity after 48 hrs by MAGI assay; format: functional
[11] = tested on: Human immunodeficiency virus 2; assay: Ratio of PD 404182 EC50 to compound EC50 for HIV 2 EHO in HeLa-CD4/CCR5 cells assessed as inhibition of viral infectivity after 48 hrs by MAGI assay; format: functional

Row | EC50 [1] [nM] | Compound | other results
1 | > 1000 | N=C1Sc2cc(-c3ccc4c(C(=O)C(F)(F)F)c[nH]c4c3)ccc2C2=NCCCN12 | Activity (HeLa): Toxic
2 | 240 | COc1ccc(-c2ccc3c(c2)SC(=N)N2CCCN=C32)cc1 | 
3 | 550 | N=C1Sc2cc(-c3ccc(C(F)(F)F)cc3)ccc2C2=NCCCN12 | 
4 | 200 | N=C1Sc2cc(-c3cc4ccccc4o3)ccc2C2=NCCCN12 | 
5 | 5120 | N=C1Sc2cc(-n3ccnc3)ccc2C2=NCCCN12 | 
6 | 1810 | CS(=O)(=O)N1CCC2(CC1)CN=C1c3ccc(Br)cc3SC(=N)N1C2 | 
7 | 250 | COc1cc(-c2ccc3c(c2)SC(=N)N2CCCN=C32)cc(OC)c1OC | 
8 | 1350 | N=C1Sc2cc(-c3cccc(-c4ccccc4)c3)ccc2C2=NCCCN12 | 
9 | 250 | N=C1Sc2cc(-c3ccc4ncccc4c3)ccc2C2=NCCCN12 | 
10 | 320 | N=C1Sc2cc(-c3ccccc3-c3ccccc3)ccc2C2=NCCCN12 | 
11 | 200 | N=C1Sc2cc(-c3ccc4ccccc4c3)ccc2C2=NCCCN12 | 
12 | 1450 | COc1ccc(CN2CCC3(CC2)CN=C2c4ccc(Br)cc4SC(=N)N2C3)cc1 | 
13 | 410 | COc1ccccc1-c1ccc2c(c1)SC(=N)N1CCCN=C21 | 
14 | > 10000 | CS(=O)(=O)Nc1cccc(-c2ccc3c(c2)SC(=N)N2CCCN=C32)c1 | 
15 | 810 | COC(=O)c1ccc(-c2ccc3c(c2)SC(=N)N2CCCN=C32)cc1 | 
16 | 250 | N=C1Sc2cc(Br)ccc2C2=NCCCN12 | 
17 | 1260 | N=C1Sc2cc(-c3cccc([N+](=O)[O-])c3)ccc2C2=NCCCN12 | 
18 | 320 | COc1ccc(-c2ccc3c(c2)SC(=N)N2CCCN=C32)cc1Cl | 
19 | 480 | COc1ccc(Cl)cc1-c1ccc2c(c1)SC(=N)N1CCCN=C21 | 
20 | 250 | N=C1Sc2cc(Br)ccc2C2=NCC3(CCCCC3)CN12 | 
21 | 450 | N=C1Sc2cc(-c3cccnc3)ccc2C2=NCCCN12 | 
22 | 1170 | N#Cc1cccc(-c2ccc3c(c2)SC(=N)N2CCCN=C32)c1 | 
23 | 240 | CC1(C)CN=C2c3ccccc3SC(=N)N2C1 | 
24 | 260 | N=C1Sc2cc(-c3ccco3)ccc2C2=NCCCN12 | 
25 | 320 | CC(C)Oc1cccc(-c2ccc3c(c2)SC(=N)N2CCCN=C32)c1 | 

Row | EC50 [1] [nM] | Compound | other results
26 | 390 | COC(=O)c1cccc(-c2ccc3c(c2)SC(=N)N2CCCN=C32)c1 | 
27 | 220 | N=C1Sc2cc(-c3ccsc3)ccc2C2=NCCCN12 | 
28 | 420 | N=C1Sc2cc(-n3cccn3)ccc2C2=NCCCN12 | 
29 | > 10000 | CC(=O)Nc1cccc(-c2ccc3c(c2)SC(=N)N2CCCN=C32)c1 | 
30 | 540 | N=C1Sc2cc(-c3ccncc3)ccc2C2=NCCCN12 | 
31 | 440 | N=C1Sc2ccccc2C2=NCCCN12 | CC50 [2]: > 100000 nM; EC50 [3]: 300 nM; EC50 [4]: 310 nM; selectivity ratio [5]: > 200; EC50 [6]: 370 nM; EC50 [7]: 380 nM
32 | 2620 | N=C1Sc2cc(-c3cccc(O)c3)ccc2C2=NCCCN12 | 
33 | 390 | N=C1Sc2cc(-c3cccc4ccccc34)ccc2C2=NCCCN12 | 
34 | 150 | N=C1Sc2cc(-c3ccc4c(c3)OCO4)ccc2C2=NCCCN12 | Ratio EC50 [8]: 3; EC50 [3]: 100 nM; Ratio EC50 [9]: 3; EC50 [4]: 140 nM; Ratio EC50 [10]: 2; Ratio EC50 [11]: 2; EC50 [6]: 130 nM; EC50 [7]: 230 nM
35 | 1190 | CC(O)c1cccc(-c2ccc3c(c2)SC(=N)N2CCCN=C32)c1 (racemic) | 
36 | 200 | CSc1ccc(-c2ccc3c(c2)SC(=N)N2CCCN=C32)cc1 | 
37 | 440 | N#Cc1ccc(-c2ccc3c(c2)SC(=N)N2CCCN=C32)cc1 | 
38 | 150 | COc1cccc(-c2ccc3c(c2)SC(=N)N2CCCN=C32)c1 | 
39 | 1730 | N=C1Sc2cc(Br)ccc2C2=NCC3(CCOCC3)CN12 | 
40 | > 10000 | N=C1Sc2cc(Br)ccc2C2=NCC3(CCN(C(N)=O)CC3)CN12 | 
41 | 2740 | CC(=O)N1CCC2(CC1)CN=C1c3ccc(Br)cc3SC(=N)N1C2 | 
42 | 260 | N=C1Sc2cc(-c3cc4ccccc4s3)ccc2C2=NCCCN12 | 
43 | 440 | COC(=O)N1CCC2(CC1)CN=C1c3ccc(Br)cc3SC(=N)N1C2 | 
44 | 260 | N=C1Sc2cc(-c3ccc4c(c3)OCCO4)ccc2C2=NCCCN12 | 
45 | > 1000 | N=C1Sc2cc(-c3ccc4[nH]cc(C(=O)C(F)(F)F)c4c3)ccc2C2=NCCCN12 | Activity (HeLa): Toxic
46 | 380 | N=C1Sc2cc(-c3ccc(OC(F)(F)F)cc3)ccc2C2=NCCCN12 | 
47 | 460 | N=C1Sc2cc(-c3ccc([N+](=O)[O-])cc3)ccc2C2=NCCCN12 | 
48 | 8710 | N=C1Sc2cc(-c3ccc(C(N)=O)cc3)ccc2C2=NCCCN12 | 
49 | 270 | COc1ccc(-c2ccc3c(c2)SC(=N)N2CCCN=C32)cc1OC | 
50 | 240 | N=C1Sc2cc(-c3ccccc3)ccc2C2=NCCCN12 | 
